Source: ChEMBL document CHEMBL1255454, “Systematic approach to optimizing specifically targeted antimicrobial peptides against Streptococcus mutans” (2010)
Converted amounts (≈) assume the structure as drawn. The source made the active and inactive calls. The rule behind the calls is not given here. Square brackets hold non-standard residues; d marks the D form. Peptide text beside a SMILES is read from it. Aoc = NCCCCCCCC(=O)O

Assays:
Streptococcus sanguinis [1] = assay: Antimicrobial activity against Streptococcus sanguinis NY101 after 16 to 20 hrs by broth microdilution assay; type: functional
Summary of the method: (§1)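 Broth microdilution. Twofold peptide dilutions were made in 50% BHI–50% sterile water for oral streptococci and in 1× Mueller-Hinton broth for the other bacteria. First round 500 to 0.97 µg/ml; a second round of 64 to 0.5 µg/ml was run in some cases, reporting its mode. Inoculum ~1 × 10^5 CFU/ml, 37°C for 16–20 h. Read A600; MIC taken as complete inhibition or ≥90% turbidity reduction versus peptide-free control.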

Streptococcus sobrinus = assay: Antimicrobial activity against Streptococcus sobrinus ATCC 33478 after 16 to 20 hrs by broth microdilution assay; type: functional; summary of the method: as §1
Staphylococcus aureus = assay: Antimicrobial activity against methicillin-resistant Staphylococcus aureus after 16 to 20 hrs by broth microdilution assay; type: functional
Summary of the method: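 MRSA grown aerobically in BHI at 37°C. Broth microdilution: 2-fold peptide dilutions in 1× Mueller-Hinton broth, first round 500 to 0.97 µg/ml; if activity below 62.5 µg/ml, sometimes a second round at 64 to 0.5 µg/ml, reporting the mode. Inoculum ~1 × 10^5 CFU/ml, 37°C for 16-20 h. A600 read. MIC = lowest concentration giving complete inhibition or ≥90% turbidity reduction versus peptide-free control.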

Escherichia coli = assay: Antimicrobial activity against Escherichia coli W3110 after 16 to 20 hrs by broth microdilution assay; type: functional; summary of the method: as §1
Enterococcus faecalis = assay: Antimicrobial activity against Enterococcus faecalis after 16 to 20 hrs by broth microdilution assay; type: functional; summary of the method: as §1
Pseudomonas aeruginosa = assay: Antimicrobial activity against Pseudomonas aeruginosa PAK after 16 to 20 hrs by broth microdilution assay; type: functional; summary of the method: as §1
Streptococcus mutans [2] = assay: Antimicrobial activity against Streptococcus mutans UA159 after 16 to 20 hrs by broth microdilution assay; type: functional; summary of the method: as §1
[3] = Antimicrobial activity against Streptococcus gordonii Challis DL1 after 16 to 20 hrs by broth microdilution assay; type: functional, Streptococcus gordonii str. Challis; summary of the method: as §1
Streptococcus sanguinis [4] = assay: Antimicrobial activity against Streptococcus sanguinis NY101 at 25 ug/ml after 30 mins by time-kill assay; type: functional, organism-based
Summary of the method: (§2)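 Time-kill. Overnight cultures were diluted in BHI to A600 0.08 and treated with peptide at 25 µg/ml for 30 s to 2 h. Aliquots were diluted 1:50 in BHI, held on ice, plated and counted after 24 h as surviving CFU/ml. Three independent experiments, mean with SD; unpaired Student t test.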

Streptococcus mitis [5] = assay: Antimicrobial activity against Streptococcus mitis ATCC 903 at 25 ug/ml after 30 mins by time-kill assay; type: functional, organism-based; summary of the method: as §2
Streptococcus mitis [6] = assay: Antimicrobial activity against Streptococcus mitis ATCC 903 after 16 to 20 hrs by broth microdilution assay; type: functional; summary of the method: as §1
[7] = tested on: Streptococcus gordonii str. Challis; assay: Antimicrobial activity against Streptococcus gordonii Challis DL1 at 25 ug/ml after 30 mins by time-kill assay; type: functional; summary of the method: as §2
Streptococcus mutans [8] = assay: Antimicrobial activity against Streptococcus mutans UA159 at 25 ug/ml after 30 mins by time-kill assay; type: functional; summary of the method: as §2
Streptococcus mitis [9] = assay: Antimicrobial activity against Streptococcus mitis assessed as inhibition of bacterial biofilm formation at 50 uM after 10 mins; type: functional
Summary of the method: (§3)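 Mixed-species biofilms were grown 24 h at 37°C anaerobically in TH with 50% filter-sterilized pooled human saliva and 1% sucrose. Inoculum: S. mutans JM11 at 1 × 10^6 CFU/well plus S. oralis, S. gordonii, S. sanguinis, S. mitis and S. salivarius at 2 × 10^5 CFU/well each. Survivors were plated on TH agar for total streptococci and on TH agar with 800 µg/ml spectinomycin for JM11. Detection limit 100 CFU/ml.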

Streptococcus sanguinis [10] = assay: Antimicrobial activity against Streptococcus sanguinis assessed as inhibition of bacterial biofilm formation at 50 uM after 10 mins; type: functional; summary of the method: as §3
Streptococcus oralis = assay: Antimicrobial activity against Streptococcus oralis assessed as inhibition of bacterial biofilm formation at 50 uM after 10 mins; type: functional; summary of the method: as §3
Streptococcus mutans [11] = assay: Antimicrobial activity against Streptococcus mutans UA159 assessed as inhibition of viability of bacterial biofilm at 25 ug/ml treated for 1 min measured after 4 hrs; type: functional
Summary of the method: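 S. mutans biofilms were seeded from overnight culture diluted 1:50 in TH broth with 0.5% sucrose, centrifuged, and grown 4 h anaerobically at 37°C. They were exposed to peptide in 1× PBS for about 1 min, washed, and given fresh TH broth without sucrose. Recovery was read as A600 after 4 h anaerobic incubation at 37°C. Three experiments; unpaired t test.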

Streptococcus salivarius = assay: Antimicrobial activity against Streptococcus salivarius assessed as inhibition of bacterial biofilm formation at 50 uM after 10 mins; type: functional; summary of the method: as §3
Streptococcus mutans [12] = assay: Antimicrobial activity against Streptococcus mutans JM11 assessed as inhibition of bacterial biofilm formation at 50 uM after 10 mins; type: functional; summary of the method: as §3
Streptococcus gordonii = assay: Antimicrobial activity against Streptococcus gordonii assessed as inhibition of bacterial biofilm formation at 50 uM after 10 mins; type: functional; summary of the method: as §3
Streptococcus mutans [13] = assay: Antimicrobial activity against Streptococcus mutans UA159 assessed as inhibition of bacterial biofilm formation at 25 uM after 3 mins by fluorescence assay; type: functional
Summary of the method: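 S. mutans UA159 overnight culture was diluted 1:5,000 in TH with 1% sucrose and grown as biofilm for 24 h. Biofilms were exposed 3 min at room temperature to 25 µM fluorescein-labelled peptide in HEPES/NaHCO3/NaCl/MgCl2 buffer with 0.1% CTAB, pH 7.4, then washed twice. Green fluorescence images were taken and biofilm-associated green pixels quantified as binding intensity units.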

| Compound | MIC (Streptococcus sanguinis [1]) [mg/L] | MIC (Streptococcus sobrinus) [mg/L] | MIC (Staphylococcus aureus) [mg/L] | MIC (Escherichia coli) [mg/L] | MIC (Enterococcus faecalis) [mg/L] | MIC (Pseudomonas aeruginosa) [mg/L] | MIC (Streptococcus mutans [2]) [mg/L] | MIC [3] [mg/L] | MIC (Streptococcus mitis [6]) [mg/L] | inhibition (Streptococcus mutans [13]) | other results |
| --- | --- | --- | --- | --- | --- | --- | --- | --- | --- | --- | --- |
| CC[C@H](C)[C@H](NC(=O)[C@H](Cc1ccccc1)NC(=O)[C@H](Cc1cnc[nH]1)NC(=O)[C@H](CCCCN)NC(=O)[C@@H](NC(=O)[C@H](Cc1ccccc1)NC(=O)[C@@H]1CCCN1C(=O)[C@H](Cc1ccc(O)cc1)NC(=O)[C@@H]1CCCN1C(=O)[C@H](Cc1ccccc1)NC(=O)[C@@H](Cc1cnc[nH]1)NC(=O)[C@@H](CC(C)C)NC(=O)[C@@H](Cc1cnc[nH]1)NC(=O)[C@@H](Cc1ccccc1)NC(=O)[C@@H](Cc1cnc[nH]1)NC(=O)[C@H](N)Cc1ccccc1)[C@@H](C)CC)C(=O)N[C@@H](Cc1cnc[nH]1)C(=O)N[C@@H](CCCNC(=N)N)C(=O)N[C@@H](Cc1ccccc1)C(N)=O | 62.5 (≈ 24.3 µM) | 62.5 (≈ 24.3 µM) | > 500 | 125 (≈ 48.7 µM) | 250 (≈ 97.4 µM) | 125 (≈ 48.7 µM) | 32 (≈ 12.5 µM) |  |  |  |  |
| CC[C@H](C)[C@H](NC(=O)[C@H](Cc1ccccc1)NC(=O)[C@H](Cc1cnc[nH]1)NC(=O)[C@H](CCCCN)NC(=O)[C@@H](NC(=O)[C@@H](N)Cc1ccccc1)[C@@H](C)CC)C(=O)N[C@@H](Cc1cnc[nH]1)C(=O)N[C@@H](CCCNC(=N)N)C(=O)N[C@@H](Cc1ccccc1)C(=O)NCCCCCCCC(=O)N[C@@H](CCCNC(=N)N)C(=O)N[C@@H](Cc1c[nH]c2ccccc12)C(=O)N[C@@H](CCCNC(=N)N)C(=O)N[C@@H](Cc1c[nH]c2ccccc12)C(=O)N[C@@H](CCCNC(=N)N)C(=O)N[C@@H](Cc1c[nH]c2ccccc12)C(=O)N[C@@H](Cc1ccccc1)C(N)=O (H-FIKHFIHRF[Aoc]RWRWRWF-NH2) | 32 (≈ 12.5 µM) |  | 32 (≈ 12.5 µM) |  |  | 62.5 (≈ 24.4 µM) | 8 (≈ 3.13 µM) | 32 (≈ 12.5 µM) | 16 (≈ 6.25 µM) |  | Activity (Streptococcus sanguinis [4]): Active; Activity (Streptococcus mitis [5]): Active; Activity [7]: Active; Activity (Streptococcus mutans [8]): Active |
| N=C(NCCCCCCNC(=N)NC(=N)Nc1ccc(Cl)cc1)NC(=N)Nc1ccc(Cl)cc1 [CHLORHEXIDINE] |  |  |  |  |  |  |  |  |  |  | inhibition at 50 µM (Streptococcus mitis [9]): 95%; inhibition at 50 µM (Streptococcus sanguinis [10]): 95%; inhibition at 50 µM (Streptococcus oralis): 95%; inhibition (Streptococcus mutans [11]): Active; inhibition at 50 µM (Streptococcus salivarius): 95%; inhibition at 50 µM (Streptococcus mutans [12]; JM11, 10 min): 95%; inhibition at 50 µM (Streptococcus gordonii): 95% |
| H-AAKHAAHRA-NH2 | > 500 | > 500 | > 500 | > 500 | > 500 | > 500 | > 500 | > 500 | > 500 | inactive |  |
| H-FHFHLHFASASAFIKHFIHRF-NH2 | 32 | 32 | 62.5 | 62.5 | 62.5 | 125 | 16 |  |  |  |  |
| H-FHFHLHFGGGFIKHFIHRF-NH2 | 62.5 | 62.5 | 125 | 62.5 | 62.5 | 62.5 | 32 |  |  |  |  |
| H-FHFHLHFPSGSPFIKHFIHRF-NH2 | 62.5 | 62.5 | > 500 | 125 | 250 | > 500 | 62.5 |  |  | Active |  |
| H-FHFHLHFPSPSPFIKHFIHRF-NH2 | 125 | 125 | > 500 | 62.5 | 250 | 125 | 32 |  |  |  |  |
| H-FHFHLHFSATFIKHFIHRF-NH2 | 62.5 | 250 | 125 | 125 | 62.5 | 125 | 16 |  |  | Active |  |
| H-FIKHFIHRF-NH2 | 125 | 125 | > 500 | > 500 | > 500 | > 500 | 125 | > 500 | > 500 | Active |  |
| H-FIKHFIHRFGGGRWRWRWF-NH2 | 32 |  | 32 |  |  | 62.5 | 8 | 32 | 32 | Active | Activity (Streptococcus sanguinis [4]): Active; inhibition (Streptococcus mutans [11]): Active; Activity (Streptococcus mitis [5]): Active; inhibition (Streptococcus mutans [12]): Active; Activity [7]: Active; Activity (Streptococcus mutans [8]): Active |
| H-FIKHFIHRFSATRWRWRWF-NH2 | 32 |  | 125 |  |  | 62.5 | 8 | 32 | 16 | Active | inhibition (Streptococcus mitis [9]): inactive; inhibition (Streptococcus sanguinis [10]): inactive; inhibition (Streptococcus oralis): inactive; inhibition (Streptococcus mutans [11]): Active; inhibition (Streptococcus salivarius): inactive; inhibition (Streptococcus mutans [12]): Active; inhibition (Streptococcus gordonii): inactive |
| H-LIKHILHRL-NH2 | > 500 | > 500 | > 500 | > 500 | > 500 | > 500 | 125 | > 500 | > 500 | Active |  |
| H-LIKHILHRLGGGFHFHLHF-NH2 | 62.5 | 32 | 62.5 | 250 | 32 | 250 | 16 |  |  |  |  |
| H-RWRWRWF-NH2 | 32 |  | 32 |  |  | 32 | 4 | 32 | 32 | Active | inhibition (Streptococcus mitis [9]): inactive; inhibition (Streptococcus sanguinis [10]): inactive; Activity (Streptococcus sanguinis [4]): Active; inhibition (Streptococcus oralis): inactive; inhibition (Streptococcus mutans [11]): Active; inhibition (Streptococcus salivarius): inactive; Activity (Streptococcus mitis [5]): Active; inhibition (Streptococcus gordonii): inactive; Activity [7]: Active; Activity (Streptococcus mutans [8]): Active |
| H-WWHSWWSTW-NH2 | 125 | 125 | > 125 | 125 | > 125 | > 125 | 125 | 125 | 125 | Active |  |
| H-WWKDWWERW-NH2 | > 500 | > 500 | > 500 | > 500 | > 500 | > 500 | > 500 | > 500 | > 500 | Active |  |
| H-WWQDWWNEW-NH2 | > 500 | > 500 | > 500 | > 500 | > 500 | > 500 | > 500 | > 500 | > 500 | Active |  |
| H-WWSYWWTQW-NH2 | 125 | 125 | > 125 | 125 | > 125 | > 125 | 125 | 125 | 125 | Active |  |
| H-WWYNWWQDW-NH2 | > 500 | > 500 | > 500 | > 500 | > 500 | > 500 | > 500 | > 500 | > 500 |  |  |
